“And” between values parts separate entries of the source, which are not always exact repeats. Equal values may be shown once.
Legend:
SIRT6 protein = SIRT6 protein (Gallus gallus, UniProt A0A8V1A309); test: Frontal affinity chromatography on the SIRT6-OT column; type: binding, chicken; settings: for Kd: SIRT6-OT column, ammonium acetate 10 mM pH 7.4:methanol 90:10, 0.2 mM NAD+, non-linear regression
SIRT6 = test: Histone deacetylation assay by mass spectrometry on SIRT6-coated magnetic beads; type: biochemical, chicken; settings: 10 μM of each compound, H3K9Ac peptide, 0.2 mM NAD+, 4 h at 37°C
Outline: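 SIRT6 was coupled by its C-terminus to amine-terminated magnetic beads (1 μm). Beads were incubated in 50 μL of 50 mM Tris-HCl pH 8.0, 150 mM NaCl, 1 mM DTT with 5 μg of H3K9Ac peptide (residues 1–21). p-Aminohippuric acid was added as internal standard. The supernatant, taken after magnetic separation, was run on C18 LC-ESI-MS, positive-ion SIM at m/z 922.4 (acetylated) and 908.4 (deacetylated).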

[1] = test system: quercetin binding site of SIRT6; test: Frontal displacement chromatography of quercetin on the SIRT6-OT column; parameters: species or system chicken; settings: 10 μM polyphenol in mobile phase in the presence of 5 μM quercetin
Outline: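 Full-length chicken SIRT6, expressed in E. coli as a GST fusion, thrombin-cleaved and purified by size exclusion. Coupled inside an open tubular capillary (30 cm × 100 μm i.d.) with EDC/Sulfo-NHS in 100 mM MES pH 5.5, 18 h at 4°C. Frontal runs at room temperature, 0.05 mL min^-1, in 10 mM ammonium acetate pH 7.4:methanol (90:10) with 0.2 mM NAD⁺. ESI-MS detection; retention-volume shift recorded.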

Row | SMILES | Kd (SIRT6 protein) | fold decrease in affinity for the SIRT6 protein (SIRT6 protein; naringenin vs apigenin (saturation of the C ring double bond)) [fold] | % inhibition of deacetylation relative to control (SIRT6) [%] | displacement of quercetin (change in retention) [1] [min] | breakthrough volume (SIRT6 protein; 2 μM quercetin on SIRT6-OT column) [mL] | midpoint of the breakthrough curve (SIRT6 protein; 2 μM quercetin on SIRT6-OT column, 0.05 mL/min) [min]
1 | O=C1C[C@@H](c2ccc(O)cc2)Oc2cc(O)cc(O)c21 [Naringenin] | 6.6 µM and 6.62 µM | 3 | 31.0 ± 5.3 |  |  | 
2 | O=c1cc(-c2ccc(O)cc2)oc2c([C@@H]3O[C@H](CO)[C@@H](O)[C@H](O)[C@H]3O)c(O)cc(O)c12 [Vitexin] | 15.3 µM |  | 24.9 ± 0.9 | 16.5 |  | 
3 | O=c1cc(-c2ccc(O)cc2)oc2cc(O)cc(O)c12 [Apigenin] | 1.9 µM and 1.92 µM |  | 39.0 ± 5.9 |  |  | 
4 | O=c1c(O)c(-c2ccc(O)c(O)c2)oc2cc(O)cc(O)c12 [Quercetin] | 4.09 ± 2.26 µM |  | 46.6 ± 2.3 |  | 5.25 | 105
5 | O=c1c(-c2ccc(O)cc2)coc2cc(O)cc(O)c12 [genistein, Genistein] |  |  |  | 2.5 |  | 
6 | O=c1cc(-c2ccc(O)c(O)c2)oc2cc(O)cc(O)c12 [Luteolin] | 1.78 ± 0.64 µM |  | 53.7 ± 17.7 | 38.1 |  | 
7 | O=c1c(O)c(-c2ccc(O)cc2)oc2cc(O)cc(O)c12 [Kaempferol] | 3.88 ± 0.57 µM |  | 48.6 ± 6.0 |  |  | 
